# From ChEMBL document CHEMBL4400546, “A Cinchona Alkaloid Antibiotic That Appears To Target ATP Synthase in Streptococcus pneumoniae” (J Med Chem, 2019)
# Tests used:
# [1] = Mitochondrial toxicity in human HepG2 cells assessed as reduction in cell viability after 24 hrs in presence of glucose by CellTiter-Glo assay; assay type: cell-based
# In short: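 HepG2 cells grown in DMEM with 10 mM glucose, treated 24 h; viability read by CellTiter-Glo luminescence. Value is the concentration giving 90% loss of viability (CC90) from dose-response curves, top concentration 300 µM.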
# [2] = Mitochondrial toxicity in human HepG2 cells assessed as reduction in cell viability after 24 hrs in presence of galactose by CellTiter-Glo assay; assay type: cell-based
# In short: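 HepG2 cells are grown in DMEM supplemented with 10 mM galactose or 10 mM glucose and treated for 24 h. Viability is read by CellTiter-Glo luminescence. The CC90 is the concentration inhibiting 90% of cell viability, taken from dose–response curves. Oligomycin and tamoxifen serve as controls.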
# [3] = system: Streptococcus pneumoniae D39; assay: Inhibition of wild-type Streptococcus pneumoniae D39 ATP synthase atpE assessed as intracellular pH at 10 uM measured at 5 mins intervals by pH-sensitive GFP-based fluorescence assay (reference value: 7.34 +/- 0.04); assay type: cell-based
# In short: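 S. pneumoniae D39 WT and isogenic atpE G142C or G145A mutants carry a plasmid-borne ratiometric pH-sensitive GFP biosensor. Cells are in PBS pH 7.2 with 10 mM glucose and are treated with compound, DMSO (0.5% v/v) or CCCP (10 µM). Intracellular pH is read immediately and at 5-min intervals. Two independent experiments, each in triplicate.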
# [4] = system: Staphylococcus epidermidis; assay: Antibacterial activity against Staphylococcus epidermidis; assay type: functional
# Streptococcus pneumoniae [5] = assay: Antibacterial activity against Streptococcus pneumoniae; assay type: functional
# In short: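 MIC read per CLSI guidelines as the lowest concentration giving complete inhibition of visible growth. The main screen used strain D39. A further panel covered drug-sensitive, multidrug-resistant and optochin-resistant strains, including R6 carrying atpE point mutations G142C or G145A made by a PCR-based approach.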
# Enterococcus faecalis = assay: Antibacterial activity against Enterococcus faecalis; assay type: functional
# [6] = Cmax in human; assay type: ADME
# [7] = Protein binding in plasma (unknown origin); assay type: ADME, cell-free; details: read-out: PPB
# Staphylococcus aureus = assay: Antibacterial activity against Staphylococcus aureus; assay type: functional
# [8] = Elimination half life in human
# [9] = Tmax in ICR mouse at 2.5 mg/kg, iv by LC-MS/MS analysis; assay type: ADME, organism-based; details: in vivo
# In short: (§1)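 Male ICR mice, single i.v. bolus at 2.5 mg/kg. Serum concentration-time curves (n = 3) analysed noncompartmentally to give Tmax and steady-state volume of distribution.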
# Streptococcus pneumoniae [10] = assay: Antibacterial activity against amoxicillin/penicillin/cefotaxime/erythromycin/tetracycline-resistant Streptococcus pneumoniae TH2784 (19F) after 20 hrs by CLSI-based microdilution method; assay type: functional
# Streptococcus pneumoniae [11] = assay: Antibacterial activity against Streptococcus pneumoniae D39 after 20 hrs by CLSI-based microdilution method; assay type: functional; details: D39, 20 h
# [12] = AUCt in ICR mouse at 2.5 mg/kg, iv by LC-MS/MS analysis; assay type: ADME, organism-based; details: in vivo
# In short: (§2)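 Single-dose PK in male ICR mice, bolus p.o. 25 mg/kg or i.v. 2.5 mg/kg. Plasma concentration followed over time, n = 3. Parameters derived by noncompartmental analysis of the concentration–time curves. Oral bioavailability calculated from AUC.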
# [13] = Clearance in ICR mouse at 2.5 mg/kg, iv by LC-MS/MS analysis; assay type: ADME, organism-based; details: in vivo; in short: as §2
# Streptococcus pneumoniae [14] = assay: Antibacterial activity against amoxicillin/penicillin/chloramphenicol/erythromycin/meropenem/cefotaxime-resistant Streptococcus pneumoniae TH2582 (19A) after 20 hrs by CLSI-based microdilution method; assay type: functional
# [15] = Volume of distribution at steady state in ICR mouse at 2.5 mg/kg, iv by LC-MS/MS analysis; assay type: ADME, organism-based; details: in vivo, read-out: Vdss; in short: as §1
# [16] = Oral bioavailability in ICR mouse at 25 mg/kg via bolus administration by LC-MS/MS analysis; assay type: ADME, organism-based; details: in vivo
# In short: (§3)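 Male ICR mice, single oral bolus at 25 mg/kg. Serum concentration-time profiles (n = 3) analysed by noncompartmental analysis.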
# [17] = Elimination half life in ICR mouse at 25 mg/kg, po via bolus administration by LC-MS/MS analysis; assay type: ADME, organism-based; details: in vivo, read-out: beta t1/2 (converted); in short: as §2
# [18] = Cmax in ICR mouse at 25 mg/kg, po via bolus administration by LC-MS/MS analysis; assay type: ADME, organism-based; design: dose 25 mg/kg, route oral; details: in vivo; in short: as §2
# [19] = Tmax in ICR mouse at 25 mg/kg, po via bolus administration by LC-MS/MS analysis; assay type: ADME, organism-based; details: in vivo; in short: as §3
# [20] = AUCt in ICR mouse at 25 mg/kg, po via bolus administration by LC-MS/MS analysis; assay type: ADME, organism-based; details: in vivo; in short: as §2
# [21] = Cmax in ICR mouse at 2.5 mg/kg, iv by LC-MS/MS analysis; assay type: ADME, organism-based; design: dose 2.5 mg/kg, route intravenous; details: in vivo; in short: as §2
# [22] = Drug metabolism in ICR mouse liver microsomes at 10 uM preincubated with NADPH for 10 mins and measured after 60 mins by LC-MS/MS analysis; assay type: ADME, Microsome; details: read-out: Drug metabolism
# [23] = Elimination half life in ICR mouse at 2.5 mg/kg, iv by LC-MS/MS analysis; assay type: ADME, organism-based; details: in vivo, read-out: beta t1/2 (converted); in short: as §2
# [24] = Cytotoxicity against human HepG2 cells assessed as reduction in cell viability after 48 hrs by Alamar Blue assay; assay type: cell-based
# Streptococcus pneumoniae [25] = assay: Antibacterial activity against amoxicillin/penicillin/erythromycin/ertapenem/moxifloxacin/cefotaxime-resistant Streptococcus pneumoniae TH2889 (6B) after 20 hrs by CLSI-based microdilution method; assay type: functional
# Streptococcus pneumoniae [26] = assay: Bactericidal activity against Streptococcus pneumoniae D39 after 24 hrs; assay type: functional; details: D39, 24 h
compound,measurement,setting,value
N#CC(C#N)=NNc1cccc(Cl)c1,pH,[3],5.43
"O[C@@H](c1cc(C(F)(F)F)nc2c(C(F)(F)F)cccc12)[C@H]1CCCCN1 [(S,R)-MEFLOQUINE]",MIC,[4],16 µg/mL
same,MIC,Streptococcus pneumoniae [5],0.4 to 0.8 µg/mL
same,MIC,Enterococcus faecalis,16 µg/mL
same,Cmax,[6],50 ng/mL
same,fraction unbound,[7],< 0.02
same,MIC,Staphylococcus aureus,16 µg/mL
same,half-life,[8],20 days
C/C=C1/CN2CC[C@H]1C[C@H]2[C@H](O)c1ccnc2ccc(O)cc12,Tmax,[9],1.98 min
same,MIC,Streptococcus pneumoniae [10],4 µg/mL
same,MIC,Streptococcus pneumoniae [11],52 µM
same,AUC(0-t),[12],190 ng·h/mL
same,clearance,[13],207 mL/min/kg
same,MIC,Streptococcus pneumoniae [14],64 µg/mL
same,Vd,[15],20 L/kg
same,CC90 at 24 h,[1],> 300 µM
same,bioavailability,[16],23.3%
same,half-life,[17],54.6 min
same,CC90 at 24 h,[2],300 µM
same,Cmax,[18],619 ng/mL
same,Tmax,[19],4.98 min
same,AUC(0-t),[20],442 ng·h/mL
same,Cmax,[21],511 ng/mL
same,"metabolised at 1 h, 10 µM",[22],89%
same,half-life,[23],67.2 min
same,CC50 at 48 h,[24],> 100 µM
same,MIC,Streptococcus pneumoniae [25],128 µg/mL
same,MBC,Streptococcus pneumoniae [26],16 µg/mL
